This is one part of a sample in which hits are shown more often than they occur.
CHOP UPR activ = activators of apoptotic CHOP UPR arm, primary screen, cell-based, CHO-CHOP luciferase reporter, luminescence, uHTS. UPR activation; percent of tunicamycin response over DMSO baseline. activation, % at 10 µM. 330,000 compounds, 0.34% hits;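 active means at 10 µM dose, activation of 40% or more, normalized to positive control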;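 further: 100% = tunicamycin at 10 µg/mL and 0% = DMSO alone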
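Test system: CHO CHOP reporter cells. Input: 500 CHO-CHOP cells per well. Medium: F12 with 10% FBS. Technique: luciferase luminescence. Measure: percent activation relative to tunicamycin control. Dosing: 10 µM compound, 0.5% DMSO. Timing: 16-18 h cell attachment, then 6 h compound exposure, 37 °C.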
Dynein cargo inh = inhibitors of GR-EGFP nuclear translocation, primary screen, dynein cargo transport inhibitor project, imaging, high-content, 3617.4 mouse cells; test concentration mostly 20 µM; stimulated with dexamethasone, 1 µM; active compounds read low; z-score, hits read low; 220,000 compounds, 0.47% hits; AID 1381, 2008;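 active means plate z-score of nuclear minus cytoplasmic receptor signal below a set negative limit, without overly bright fluorescence or cell loss, cut at about -3.5 in these data, passing the limit was not always enough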;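 further: z-score of nuclear minus cytoplasmic ring GR-EGFP intensity difference per well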
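Medium: Induction medium lacking tetracycline, stripped serum | Probe or stimulus: 1.0 µM final dexamethasone stimulus | Schedule: 48 h induction, then 1 h compound, then 30 min agonist, 37 °C | Signal: Automated 10x imaging of fixed Hoechst-stained cells | Evaluation: Per-cell GR-EGFP intensity, nucleus versus surrounding cytoplasmic ring, well-averaged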
B2AR ag = beta2AR agonists driving receptor internalization, primary screen, cell-based, FAP fluorogen, flow cytometry. Am2.2-beta2AR cells. response, % (concentration not given with the values). 340,000 compounds, 0.43% hits. Beta-2 adrenergic receptor (Homo sapiens), P07550;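 active means response above a set limit, near 3 SD of response in nonfluorescent compounds, cut at about 42% in these data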
CHOP inh = inhibitors of CHOP promoter induction, primary screen, cell-based, unfolded protein response, luciferase reporter; 220,000 compounds, 3.8% hits; CHO-K1 CHOP-promoter luciferase, tunicamycin-induced, 15-18 h; inhibition, % at 10 µM;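 active means compounds that reduced the stress-induced luciferase reporter signal by more than about 70% of percent inhibition, limit read from the data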;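 further: 0% = tunicamycin plus vehicle and 100% = wells without tunicamycin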
pCIP destab = p/CIP-EGFP fusion destabilizers, primary screen, fluorescence, F442A cells; decrease of EGFP signal, % at 10 µM; 290,000 compounds, 0.01% hits; 16 h;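 active means EGFP signal decrease of at least 30% at 10 µM or well 3 SD below plate mean, unless failing retest; inactive means the rest, including hits failing retest or dose response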
Target sequence (Q05BA5 1-1403): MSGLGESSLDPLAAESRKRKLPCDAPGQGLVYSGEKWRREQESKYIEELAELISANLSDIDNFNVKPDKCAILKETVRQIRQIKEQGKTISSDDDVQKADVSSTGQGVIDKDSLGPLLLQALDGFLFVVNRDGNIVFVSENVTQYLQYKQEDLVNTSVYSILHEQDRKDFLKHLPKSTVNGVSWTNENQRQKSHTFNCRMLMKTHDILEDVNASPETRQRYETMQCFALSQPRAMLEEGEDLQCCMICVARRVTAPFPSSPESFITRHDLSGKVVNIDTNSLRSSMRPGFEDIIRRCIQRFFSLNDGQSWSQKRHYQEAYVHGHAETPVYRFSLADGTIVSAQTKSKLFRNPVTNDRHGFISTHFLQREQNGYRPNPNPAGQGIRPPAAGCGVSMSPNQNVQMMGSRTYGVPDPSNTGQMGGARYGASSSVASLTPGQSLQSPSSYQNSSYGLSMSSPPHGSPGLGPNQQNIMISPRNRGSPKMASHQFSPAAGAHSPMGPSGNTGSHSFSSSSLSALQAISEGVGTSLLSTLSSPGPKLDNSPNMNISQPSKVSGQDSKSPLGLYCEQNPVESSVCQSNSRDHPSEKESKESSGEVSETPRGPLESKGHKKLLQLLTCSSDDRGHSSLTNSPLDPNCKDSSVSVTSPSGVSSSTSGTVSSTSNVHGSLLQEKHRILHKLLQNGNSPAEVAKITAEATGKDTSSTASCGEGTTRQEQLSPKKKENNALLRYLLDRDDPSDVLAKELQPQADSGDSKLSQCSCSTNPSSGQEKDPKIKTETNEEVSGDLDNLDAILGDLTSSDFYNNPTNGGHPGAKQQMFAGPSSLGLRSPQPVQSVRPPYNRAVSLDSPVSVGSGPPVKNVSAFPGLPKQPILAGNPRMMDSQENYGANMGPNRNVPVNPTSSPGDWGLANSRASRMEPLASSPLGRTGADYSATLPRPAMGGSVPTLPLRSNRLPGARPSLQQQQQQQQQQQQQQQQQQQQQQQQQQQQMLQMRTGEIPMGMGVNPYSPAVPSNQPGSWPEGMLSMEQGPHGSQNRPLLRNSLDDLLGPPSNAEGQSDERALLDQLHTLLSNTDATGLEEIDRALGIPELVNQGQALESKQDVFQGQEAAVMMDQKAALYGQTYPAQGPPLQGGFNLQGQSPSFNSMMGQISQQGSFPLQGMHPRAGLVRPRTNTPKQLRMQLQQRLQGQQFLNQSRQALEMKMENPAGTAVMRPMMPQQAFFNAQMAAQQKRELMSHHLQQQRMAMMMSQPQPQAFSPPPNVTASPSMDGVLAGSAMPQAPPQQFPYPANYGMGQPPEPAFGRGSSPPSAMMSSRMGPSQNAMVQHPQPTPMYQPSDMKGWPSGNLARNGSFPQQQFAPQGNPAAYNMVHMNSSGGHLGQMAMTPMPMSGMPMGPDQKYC
XBP1 UPR activ = activators of adaptive XBP1 UPR arm, primary screen, cell-based, CHO-XBP1 luciferase reporter, luminescence, uHTS | 330,000 compounds, 0.33% hits | activation, % at 20 µM | IRE1-XBP1 UPR activation; percent of tunicamycin response, DMSO as zero;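 active means versus positive control, 20 µM dose yields 30% or more activation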;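 further: 100% = tunicamycin at 10 µg/mL and 0% = DMSO only wells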
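Assay system: IRE1-XBP1 luciferase reporter CHO line. Input: 1000 cells/well. Buffer or medium: F12 with 10% serum. Doses: 20 µM, 1% DMSO. Times: overnight seeding at 37 °C, 6 h compound treatment at 37 °C. Technique: Steady-Glo luciferase glow luminescence, 10 min after reagent addition.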
Starred values were filed as active, the others as inactive; i = inactive; · = no result given.

SMILES | CHOP UPR activ | Dynein cargo inh | B2AR ag | CHOP inh | pCIP destab | XBP1 UPR activ
Fc1ccc(CNC(=S)Nc2cccc(C(F)(F)F)c2)cc1 | -1 | -1 | 10 | 24 | 10 | -4
CCc1ccc2oc(-c3cc(N)ccc3O)nc2c1 | -8 | 0.28 | 2 | 78* | -3 | -15
Cc1cccc(N2CCN(C(=O)c3cc(S(=O)(=O)N4CCOCC4)cn3C)CC2C)c1 (stereo unspecified) | -1 | · | 2 | · | -2 | -5
CCCC(=O)N1CCN(c2ccc([N+](=O)[O-])cc2Cl)CC1 | -1 | -0.83 | 4 | 11 | 4 | 0
CCc1nnc(NC(=O)c2ccc(COc3ccccc3C)o2)s1 | 1 | · | 1 | · | -4 | 0
O=C(Cn1c(=O)oc2cc(S(=O)(=O)N3CCCCC3)ccc21)N1CCc2ccccc21 | 22 | -0.87 | 9 | 68 | 11 | 35*
O=C(CSc1nnc(-c2ccncc2)n1Cc1ccco1)Nc1nc(-c2ccccc2)cs1 | 5 | -0.086 | 4 | 77* | -10 | 0
CCn1c(=O)c(C(=O)CN2c3ccccc3CC2C)c(N)n(Cc2ccccc2)c1=O (stereo unspecified) | -3 | -0.71 | 11 | 87* | -16 | -3
O=C(Nc1c(F)cccc1F)C1CCN(C(=O)c2cccs2)CC1 | 0 | · | 3 | · | -11 | 1
O=c1[nH]c2ccc(Cl)cc2c(-c2ccccc2)c1N1CCN(c2ccccn2)CC1 | 0 | -0.049 | 6 | 71* | -5 | 3
Cc1ccccc1C(=O)Nc1ccc2c(C#N)c3nc4ccccc4nc3n2c1 | -3 | -0.14 | 12 | 96* | -12 | 9
C/C(=N\Nc1cc(-c2ccccc2)nc(-c2ccc(Br)cc2)n1)c1cccc(N)c1 | 3 | -0.41 | 5 | · | · | 8
O=C1N=c2ccc(Br)cc2=C1c1sc(=O)[nH]c1O | 2 | · | · | · | -3 | -3
COc1ccc(CCn2c(=N)c(C(=O)NCc3ccco3)cc3c(=O)n4ccccc4nc32)cc1OC | · | · | 16 | · | · | ·
Cc1cccc(C)c1OCc1nc2ccccc2c(=O)n1/N=C/c1c[nH]c2ccccc12 | -2 | -0.48 | 4 | 85* | -9 | -3
Cc1oc2c(c1C(=O)c1ccc(Cl)cc1)C(=O)C(=O)c1ccccc1-2 | · | -1.9 | 63* | -21 | 4 | ·
O=C(c1cc(-c2ccc(Cl)cc2)n(-c2ccc(Cl)cc2)n1)N1CCOCC1 | -2 | -0.15 | -8 | 73* | -2 | 2
COc1cccc(/C=N/NC(=O)c2ccccc2)c1OS(=O)(=O)c1ccccc1 | -1 | 0.25 | 3 | 9 | 2 | -4
COc1ccccc1NC(=O)COC(=O)c1cc(C)nc2ccccc12 | -1 | · | -15 | · | · | -3
O=C(O)c1ccc(N2C(=O)C3ON(c4ccccc4)C(c4ccccc4F)C3C2=O)cc1 (stereo unspecified) | 0 | -0.72 | -14 | 11 | -18 | -1
CC(NS(=O)(=O)c1cc(C(F)(F)F)ccc1Cl)C(=O)N(C)C1CCN(C)CC1 (stereo unspecified) | 2 | · | -25 | · | · | -2
CSC1=NC(C)(C)C=C(/C=C/c2ccc(Cl)cc2Cl)N1 | 0 | -0.89 | 12 | -25 | 0 | -2
O=c1cc(/N=C/c2coc3c(ccc4ccccc43)c2=O)[nH]c(=S)[nH]1 | 1 | 0.65 | 2 | 79* | -2 | -2
CC1=CC(C)C2(COC(=O)Nc3ccccc3)COC(C)C1C2C (stereo unspecified) | 2 | -0.77 | 13 | 31 | 0 | -1
COc1ccccc1NC(=O)CSc1nnc(COc2ccccc2C)o1 | -3 | · | 7 | · | -13 | -7
SMILES | CHOP UPR activ | Dynein cargo inh | B2AR ag | CHOP inh | pCIP destab | XBP1 UPR activ
CCCCCc1c(C)nc(Nc2ccc(F)cc2)[nH]c1=O | 0 | 0.78 | -2 | 82* | -8 | -2
CCn1nc(C)c(CNC(=O)Nc2ccccc2C(=O)OC)c1C | 3 | 0.18 | 2 | -12 | 0 | 1
Cc1ccc(NC(=O)CSc2ncnc3ccccc23)cc1S(=O)(=O)N1CCCCCC1 | 3 | 0.088 | 1 | 70* | 1 | -2
O=C(O)CCn1cc(C2CC(c3ccccc3)=NN2c2ccccc2)c(-c2ccccc2)n1 (stereo unspecified) | 0 | 1.2 | 8 | 80* | -13 | 0
COc1cc(-c2nc(-c3ccccc3)c(-c3ccc(F)cc3)[nH]2)cc2c1OCO2 | 1 | 0.046 | 10 | 70* | -5 | 0
CC(=O)Nc1cccc(C(=O)OCC(=O)N2CCC(c3ccccc3)=N2)c1 | 2 | · | 0 | · | · | 4
CN(C)c1ccc(NC(=O)CN2C(=O)CC(c3ccccc3)=Nc3ccccc32)cc1 | -1 | -0.76 | -4 | 91* | -13 | -2
CCN1/C(=C/C=C/c2oc3ccc(-c4ccccc4)cc3[n+]2CC)Oc2ccc(-c3ccccc3)cc21 | -10 | -7 | · | 108* | i | -8
O=c1c2cccnc2[nH]c(=S)n1CCCN1CCN(c2ccccc2F)CC1 | -2 | 3.6 | 4 | 89* | -19 | 2
COc1ccc(CN(CC(=O)NCc2ccco2)C(=O)CNS(=O)(=O)c2ccc(C)cc2)cc1 | 0 | · | 1 | · | -6 | -2
O=Cc1ccc(OC(=O)c2cc(Cl)nc3ccccc23)cc1 | 1 | -1.5 | 13 | 85* | 3 | 3
CCN(CC)S(=O)(=O)c1cccc(NC(=O)COC(=O)C2COc3ccccc3O2)c1 (stereo unspecified) | 1 | 0.059 | -3 | 0 | -1 | 1
Cc1cc(Nc2cccc(Cl)c2)nc(NCc2ccccc2)n1 | 3 | 1.6 | -11 | 106* | -9 | 12
O=C(CC(c1ccccc1)c1ccccc1)Nc1ccc(Cl)cn1 | 2 | -0.59 | -1 | 78* | -3 | -3
COc1ccc(N2C(=O)CSC23C(=O)N2c4c(cccc43)C(C)=CC2(C)C)cc1 (stereo unspecified) | -1 | -0.41 | 5 | 75* | 4 | 3
